Laboratory results as given in ChEMBL document CHEMBL4308921, “Structure-Activity Relationships of Central Nervous System Penetration by Fatty Acid Amide Hydrolase (FAAH)-Targeted Thyromimetic Prodrugs” (ACS Med Chem Lett, 2019).

What was measured:
[1] = Prodrug activation in C57BL/6 mouse serum assessed as FAAH-mediated sobetirome formation at 3.05 umol/kg, ip after 1 hr by LC-MS/MS analysis; format: organism-based; settings: in vivo
[2] = molecular target: T1, Fatty-acid amide hydrolase 1 (Homo sapiens, UniProt O00519); assay: Prodrug activation in COS7 cells overexpressing human FAAH assessed as FAAH-mediated sobetirome formation by measuring compound hydrolysis rate at 100 uM by LC-MS/MS analysis; format: cell-based
T1 sequence (O00519 whole entry): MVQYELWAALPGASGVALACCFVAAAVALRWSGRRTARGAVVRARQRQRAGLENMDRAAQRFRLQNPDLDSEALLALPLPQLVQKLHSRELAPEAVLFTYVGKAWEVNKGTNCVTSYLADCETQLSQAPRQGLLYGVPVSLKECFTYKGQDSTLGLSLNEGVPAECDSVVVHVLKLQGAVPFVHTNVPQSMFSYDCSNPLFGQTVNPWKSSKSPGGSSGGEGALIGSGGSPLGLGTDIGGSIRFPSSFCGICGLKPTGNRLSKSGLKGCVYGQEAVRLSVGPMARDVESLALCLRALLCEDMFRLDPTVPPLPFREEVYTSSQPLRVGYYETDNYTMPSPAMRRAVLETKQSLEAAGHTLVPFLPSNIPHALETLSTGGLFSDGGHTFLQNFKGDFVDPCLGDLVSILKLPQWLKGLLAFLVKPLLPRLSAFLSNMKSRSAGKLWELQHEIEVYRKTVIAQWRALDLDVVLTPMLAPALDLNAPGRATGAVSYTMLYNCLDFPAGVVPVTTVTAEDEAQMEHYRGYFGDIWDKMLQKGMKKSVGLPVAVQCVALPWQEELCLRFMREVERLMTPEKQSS
How it was run: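 Hydrolysis kinetics were measured in homogenate of COS-7 cells overexpressing human FAAH, with prodrug substrate at 100 µM. Rate is given as nmol mg-1 min-1, mean ± SEM, n = 3.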

[3] = Brain to serum permeability coefficient, Kp of the compound in C57BL/6 mouse assessed as sobetirome level at 3.05 umol/kg, ip after 1 hr by LC-MS/MS analysis; format: ADME, organism-based
[4] = Prodrug activation in C57BL/6 mouse brain assessed as FAAH-mediated sobetirome formation at 3.05 umol/kg, ip after 1 hr by LC-MS/MS analysis; format: organism-based; settings: in vivo
[5] = Drug uptake in C57BL/6 mouse brain at 3.05 umol/kg, ip after 1 hr by LC-MS/MS analysis; format: ADME, organism-based; settings: read-out: Drug uptake
[6] = Brain to serum permeability coefficient, Kp of the compound in C57BL/6 mouse at 3.05 umol/kg, ip after 1 hr by LC-MS/MS analysis; format: ADME, organism-based
[7] = Drug uptake in C57BL/6 mouse serum at 3.05 umol/kg, ip after 1 hr by LC-MS/MS analysis; format: ADME, organism-based; settings: read-out: Drug uptake

| SMILES | Drug uptake [1] | Drug metabolism [2] | Kp [3] | Drug uptake [4] | concentration at 1 h [5] | Kp at 1 h [6] | concentration at 1 h [7] |
| --- | --- | --- | --- | --- | --- | --- | --- |
| Cc1cc(OCC(=O)NC2CC2)cc(C)c1Cc1ccc(O)c(C(C)C)c1 | 23.8 ng/g | 3.2 nmol/mg/min | 2.49 | 58 ng/g |  |  |  |
| Cc1cc(OCC(=O)NN)cc(C)c1Cc1ccc(O)c(C(C)C)c1 | 199.5 ng/g | 3.8 nmol/mg/min | 0.58 | 68.2 ng/g |  |  |  |
| Cc1cc(OCC(=O)Nc2cccc(O)c2)cc(C)c1Cc1ccc(O)c(C(C)C)c1 | 325.7 ng/g | 10.1 nmol/mg/min | 0.04 | 12.8 ng/g |  |  |  |
| Cc1cc(OCC(=O)NCC(F)(F)F)cc(C)c1Cc1ccc(O)c(C(C)C)c1 | 80.2 ng/g | 4.8 nmol/mg/min | 0.76 | 59.4 ng/g |  |  |  |
| Cc1cc(OCC(=O)NC(CO)CO)cc(C)c1Cc1ccc(O)c(C(C)C)c1 | 98 ng/g | 3.7 nmol/mg/min | 0.03 | 2.6 ng/g |  |  |  |
| Cc1cc(OCC(=O)NCCO)cc(C)c1Cc1ccc(O)c(C(C)C)c1 | 66.8 ng/g | 4.8 nmol/mg/min | 0.37 | 25.5 ng/g |  |  |  |
| Cc1cc(OCC(=O)NCc2ccccc2)cc(C)c1Cc1ccc(O)c(C(C)C)c1 | 15.2 ng/g | 1.7 nmol/mg/min | 0.95 | 15.7 ng/g |  |  |  |
| Cc1cc(OCC(=O)N(C)C)cc(C)c1Cc1ccc(O)c(C(C)C)c1 | 10.4 ng/g | 4.3 nmol/mg/min | 3.17 | 32.2 ng/g |  |  |  |
| Cc1cc(OCC(=O)O)cc(C)c1Cc1ccc(O)c(C(C)C)c1 [SOBETIROME] |  |  |  |  | 3.6 ng/g | 0.03 | 319 ng/g |
| Cc1cc(OCC(=O)NCCS(=O)(=O)[O-])cc(C)c1Cc1ccc(O)c(C(C)C)c1.[Na+] | 45.7 ng/g | 8.9 nmol/mg/min | 0.18 | 7.1 ng/g |  |  |  |
| Cc1cc(OCC(=O)Nc2cccc(F)c2)cc(C)c1Cc1ccc(O)c(C(C)C)c1 | 383.8 ng/g | 2.1 nmol/mg/min | 0.04 | 15.4 ng/g |  |  |  |
| Cc1cc(OCC(=O)Nc2ccccc2O)cc(C)c1Cc1ccc(O)c(C(C)C)c1 | 174.7 ng/g | 1.4 nmol/mg/min | 0.04 | 7.4 ng/g |  |  |  |
| Cc1cc(OCC(=O)NCCc2ccccc2)cc(C)c1Cc1ccc(O)c(C(C)C)c1 | 8.6 ng/g | 1 nmol/mg/min | 1.31 | 11.3 ng/g |  |  |  |
| Cc1cc(OCC(=O)NCC#N)cc(C)c1Cc1ccc(O)c(C(C)C)c1 | 107.7 ng/g | 5 nmol/mg/min | 0.57 | 59.9 ng/g |  |  |  |
| Cc1cc(OCC(=O)NCCN)cc(C)c1Cc1ccc(O)c(C(C)C)c1 | 6.9 ng/g | 5.6 nmol/mg/min | 0.07 | 0.8 ng/g |  |  |  |
| C#CCNC(=O)COc1cc(C)c(Cc2ccc(O)c(C(C)C)c2)c(C)c1 | 59.4 ng/g | 3.2 nmol/mg/min | 0.99 | 59.5 ng/g |  |  |  |
| CCCNC(=O)COc1cc(C)c(Cc2ccc(O)c(C(C)C)c2)c(C)c1 | 16.9 ng/g | 2.6 nmol/mg/min | 1.15 | 20.2 ng/g |  |  |  |
| CCNC(=O)COc1cc(C)c(Cc2ccc(O)c(C(C)C)c2)c(C)c1 | 21.5 ng/g | 3.4 nmol/mg/min | 2.74 | 58.2 ng/g |  |  |  |
| Cc1cc(OCC(=O)NCC(F)F)cc(C)c1Cc1ccc(O)c(C(C)C)c1 | 128.8 ng/g | 3.4 nmol/mg/min | 1.04 | 125.4 ng/g |  |  |  |
| Cc1cc(OCC(=O)NC(C)CO)cc(C)c1Cc1ccc(O)c(C(C)C)c1 (stereo not given) | 33.7 ng/g | 4.5 nmol/mg/min | 0.69 | 22.3 ng/g |  |  |  |
| Cc1cc(OCC(=O)NCCc2ccc(O)c(O)c2)cc(C)c1Cc1ccc(O)c(C(C)C)c1 | 4.9 ng/g | 0.8 nmol/mg/min | 0.94 | 7.4 ng/g |  |  |  |
| CONC(=O)COc1cc(C)c(Cc2ccc(O)c(C(C)C)c2)c(C)c1 | 209.7 ng/g | 4.1 nmol/mg/min | 0.04 | 8.4 ng/g |  |  |  |
| Cc1cc(OCC(N)=O)cc(C)c1Cc1ccc(O)c(C(C)C)c1 | 79.5 ng/g | 4.7 nmol/mg/min | 1.17 | 93.9 ng/g |  |  |  |
| Cc1cc(OCC(=O)NCCNS(C)(=O)=O)cc(C)c1Cc1ccc(O)c(C(C)C)c1 | 26.2 ng/g | 2.4 nmol/mg/min | 0.06 | 1.6 ng/g |  |  |  |
| C=CCNC(=O)COc1cc(C)c(Cc2ccc(O)c(C(C)C)c2)c(C)c1 | 25.4 ng/g | 3.6 nmol/mg/min | 1.23 | 33.4 ng/g |  |  |  |
| Cc1cc(OCC(=O)NCCF)cc(C)c1Cc1ccc(O)c(C(C)C)c1 | 64.2 ng/g | 3.5 nmol/mg/min | 1.7 | 107.1 ng/g |  |  |  |
| Cc1cc(OCC(=O)NC2COC2)cc(C)c1Cc1ccc(O)c(C(C)C)c1 | 110.6 ng/g | 3.7 nmol/mg/min | 0.75 | 79.2 ng/g |  |  |  |
| Cc1cc(OCC(=O)NCC(C)O)cc(C)c1Cc1ccc(O)c(C(C)C)c1 (stereo not given) | 55.7 ng/g | 3.6 nmol/mg/min | 0.72 | 38.7 ng/g |  |  |  |
| Cc1cc(OCC(=O)NO)cc(C)c1Cc1ccc(O)c(C(C)C)c1 | 127.7 ng/g | 4.9 nmol/mg/min | 0.03 | 2.8 ng/g |  |  |  |
